# Measured values from article PMC8774845 (Plant Physiology, 2021).
# “And” between values parts separate entries of the source, which are not always exact repeats. Equal values may be shown once. “Also recorded” adds a separate entry of the source. Read-outs that look alike come from different tables or passages of the source.
# Legend:
# [1] = target: AtADT1 (Arabidopsis thaliana, UniProt Q9SA96); assay: Effect of 100 μM Phe over ADT activity, recombinant type-I ADT; assay type: biochemical, A. thaliana; conditions: 100 µM of Phe, 100 µM of substrate (Agn), compared to control (absence of Phe)
# Procedure, shortened: (§1)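 Type-I or type-II plant ADT ORFs were cloned from cDNA into pET30b without the putative plastid transit peptide and with a C-terminal His tag. Proteins were expressed in E. coli BL21 DE3 RIL (0.5 mM IPTG, 18–20 h at 12°C) and Ni-purified. About 1 µg was preincubated 5 min with 100 µM Phe in 50 mM Tris pH 8.0. Reaction started with 100 µM Agn at 30°C and was stopped with methanol. Phe formed was quantified by UPLC/MS. Activity is relative to the no-Phe control (100%); triplicate.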
# [2] = test system: PpADT-C; assay: Inhibition of PDT activity by Phe, recombinant enzyme; assay type: biochemical, Pinus pinaster
# Procedure, shortened: (§2)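 PDT reaction: about 5 µg of His-tagged, Ni-purified Pinus pinaster ADT (wild-type or fusion-PCR chimera) in 50 mM Tris pH 8.0 was preincubated 5 min with Phe. The reaction started with 1 mM Ppa at 30°C; Ppa content was first verified by HCl conversion. It was stopped with 2 M NaOH and left ≥10 min at room temperature. Phenylpyruvate was read at 321 nm against a calibration curve. At least duplicate; IC50, Ki and inhibition type came from kinetic fitting.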
# [3] = test system: ADT activity; conditions: read-out: IC50 for ADT activity; crude plant extracts; ref Jung et al., 1986; cited from earlier work
# [4] = target: PpADT-Cmut^1; assay: Inhibition of ADT activity by Phe, chimeric enzyme; assay type: biochemical, Pinus pinaster; conditions: read-out: ADT IC50 (μM of Phe), 0.1 mM of Agn
# Procedure, shortened: (§3)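 The Pinus pinaster ADT was used either as wild-type or as chimeras made by fusion PCR. It was His-tagged without the transit peptide, expressed in E. coli BL21 DE3 RIL and Ni-purified. About 1 µg of protein in 50 mM Tris pH 8.0 was preincubated 5 min with a range of Phe concentrations. Reaction started with 0.1 mM Agn at 30°C and was stopped with methanol. Phe product was quantified by UPLC/MS, with linearity checked over ≥5 min. At least duplicate; IC50 from kinetic fitting.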
# [5] = target: PpADT-C; assay: Inhibition of ADT activity by Phe, recombinant enzyme; assay type: biochemical, Pinus pinaster; conditions: read-out: ADT IC50 (μM of Phe), 0.1 mM of Agn
# Procedure, shortened: as §3
# [6] = test system: Zeama2G125923; assay: Effect of 100 μM Phe over ADT activity, recombinant type-II ADT; assay type: biochemical, Zea mays; conditions: 100 µM of Phe, 100 µM of substrate (Agn)
# Procedure, shortened: as §1
# [7] = target: PpADT-Gmut^9; assay: Inhibition of PDT activity by Phe, mutant enzyme; assay type: biochemical, Pinus pinaster; conditions: read-out: IC50 (μM) for Phe; PDT reaction, 1 mM of substrate (Ppa); Ala314→Val, Ala316→Ser, Val317→Ala
# Procedure, shortened: (§4)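 Ni-purified His-tagged mutants, expressed in E. coli BL21 DE3 RIL, were assayed for PDT activity. About 5 µg protein in 50 mM Tris pH 8.0 was preincubated 5 min at 30°C with varying Phe. Reactions were started with 1 mM prephenate, stopped with 2 M NaOH and read at 321 nm against a phenylpyruvate calibration. Runs were in triplicate, linear ≥5 min, with IC50 obtained by kinetic fitting.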
# [8] = target: plastidial CM; conditions: read-out: Ki, inhibition of plastidial CM by Phe; ref Benesova and Bode, 1992; cited from earlier work
# [9] = test system: Potri11G4700; assay: Effect of 100 μM Phe over ADT activity, recombinant type-I ADT; assay type: biochemical, Populus trichocarpa; conditions: 100 µM of Phe, 100 µM of substrate (Agn), compared to control (absence of Phe)
# Procedure, shortened: as §1
# [10] = test system: Potri4G188100; assay: Effect of 100 μM Phe over ADT activity, recombinant type-II ADT; assay type: biochemical, P. trichocarpa; conditions: 100 µM of Phe, 100 µM of substrate (Agn)
# Procedure, shortened: as §1
# [11] = test system: PpADT-Gmut^8; assay: Effect of 100 μM Phe over ADT activity, mutant enzyme; assay type: biochemical, Pinus pinaster; conditions: Phe at 100 µM
# Procedure, shortened: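 His-tagged recombinant mutant enzyme without its transit peptide, expressed in E. coli BL21 DE3 RIL and Ni-purified. About 1 µg protein in 50 mM Tris pH 8.0 was preincubated 5 min at 30°C with 100 µM Phe. Arogenate was added to start the reaction, and methanol stopped it. Phe formed was quantified by UPLC/MS against a pure-Phe calibration. Activity is relative to the no-Phe control; error bars sd.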
# [12] = target: AtADT4 (Arabidopsis thaliana, UniProt O22241); assay: Effect of 100 μM Phe over ADT activity, recombinant type-II ADT; assay type: biochemical, A. thaliana; conditions: 100 µM of Phe, 100 µM of substrate (Agn)
# Procedure, shortened: as §1
# [13] = target: PpADT-Gmut^102; assay: Inhibition of PDT activity by Phe, mutant enzyme; assay type: biochemical, Pinus pinaster; conditions: read-out: IC50 (μM) for Phe; PDT reaction, 1 mM of substrate (Ppa); Leu320→Phe
# Procedure, shortened: (§5)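 PpADT-G point mutants were made by site-directed mutagenesis, expressed His-tagged in E. coli BL21 DE3 RIL and Ni-purified. About 5 µg of protein in 50 mM Tris pH 8.0 was preincubated 5 min with varying Phe. The PDT reaction started with 1 mM Ppa at 30°C and was stopped with 2 M NaOH. Phenylpyruvate was read by absorbance at 321 nm against a phenylpyruvate calibration. Triplicate; IC50 was fitted.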
# [14] = target: PpADT-Gmut^6; assay: Inhibition of PDT activity by Phe, mutant enzyme; assay type: biochemical, Pinus pinaster; conditions: read-out: IC50 (μM) for Phe; PDT reaction, 1 mM of substrate (Ppa); Thr303→Ala, Leu304→Gln
# Procedure, shortened: as §4
# [15] = target: PpADT-Gmut^62; assay: Inhibition of PDT activity by Phe, mutant enzyme; assay type: biochemical, Pinus pinaster; conditions: read-out: IC50 (μM) for Phe; PDT reaction, 1 mM of substrate (Ppa); Thr303→Ala, Leu304→His
# Procedure, shortened: as §4
# [16] = target: PpADT-Gmut^11; assay: Inhibition of PDT activity by Phe, mutant enzyme; assay type: biochemical, Pinus pinaster; conditions: read-out: IC50 (μM) for Phe; PDT reaction, 1 mM of substrate (Ppa); Ala314→Val
# Procedure, shortened: as §5
# [17] = target: PpADT-Gmut^103; assay: Inhibition of PDT activity by Phe, mutant enzyme; assay type: biochemical, Pinus pinaster; conditions: read-out: IC50 (μM) for Phe; PDT reaction, 1 mM of substrate (Ppa); Asn324→Ser
# Procedure, shortened: as §5
# [18] = test system: PpADT-G; assay: Inhibition of PDT activity by Phe, recombinant enzyme; assay type: biochemical, Pinus pinaster
# Procedure, shortened: as §2
# [19] = test system: Cucsa52640; assay: Effect of 100 μM Phe over ADT activity, recombinant type-I ADT; assay type: biochemical, Cucumis sativus; conditions: 100 µM of Phe, 100 µM of substrate (Agn), compared to control (absence of Phe)
# Procedure, shortened: as §1
# [20] = target: PpADT-Gmut^13; assay: Inhibition of PDT activity by Phe, mutant enzyme; assay type: biochemical, Pinus pinaster; conditions: read-out: IC50 (μM) for Phe; PDT reaction, 1 mM of substrate (Ppa); Val317→Ala
# Procedure, shortened: as §5
# [21] = test system: PpADT-Cmut^1; assay: Inhibition of PDT activity by Phe, chimeric enzyme; assay type: biochemical, Pinus pinaster
# Procedure, shortened: as §2
# [22] = test system: PpADT-G; assay: Inhibition of ADT activity by Phe, recombinant enzyme; assay type: biochemical, Pinus pinaster
# Procedure, shortened: as §3
# [23] = test system: PpADT-Gmut^1; assay: Inhibition of PDT activity by Phe, chimeric enzyme; assay type: biochemical, Pinus pinaster
# Procedure, shortened: as §2
# [24] = test system: Niben8991; assay: Effect of 100 μM Phe over ADT activity, recombinant type-I ADT; assay type: biochemical, Nicotiana benthamiana; conditions: 100 µM of Phe, 100 µM of substrate (Agn), compared to control (absence of Phe)
# Procedure, shortened: as §1
# [25] = target: plastidial CM; conditions: read-out: Ki, inhibition of plastidial CM by Phe; ref Kuroki and Conn, 1988; cited from earlier work
# [26] = test system: plastidial CM; conditions: read-out: IC50, inhibition of plastidial CM by Phe; ref Kroll et al., 2017; cited from earlier work
# [27] = target: PpADT-Gmut^16; assay: Inhibition of PDT activity by Phe, mutant enzyme; assay type: biochemical, Pinus pinaster; conditions: read-out: IC50 (μM) for Phe; PDT reaction, 1 mM of substrate (Ppa); Ala316→Ser, Val317→Ala
# Procedure, shortened: as §4
# [28] = target: PpADT-Gmut^8; assay: Inhibition of PDT activity by Phe, mutant enzyme; assay type: biochemical, Pinus pinaster; conditions: read-out: IC50 (μM) for Phe; PDT reaction, 1 mM of substrate (Ppa); Pro308→Thr, Gly309→Ser
# Procedure, shortened: as §4
# [29] = test system: plastidial CM; conditions: read-out: IC50, inhibition of plastidial CM by Phe; ref Westfall et al., 2014; cited from earlier work
# [30] = target: PpADT-Gmut^10; assay: Inhibition of PDT activity by Phe, mutant enzyme; assay type: biochemical, Pinus pinaster; conditions: read-out: IC50 (μM) for Phe; PDT reaction, 1 mM of substrate (Ppa); Leu320→Phe, Asn324→Ser
# Procedure, shortened: as §4
# [31] = target: PpADT-Gmut^12; assay: Inhibition of PDT activity by Phe, mutant enzyme; assay type: biochemical, Pinus pinaster; conditions: read-out: IC50 (μM) for Phe; PDT reaction, 1 mM of substrate (Ppa); Ala316→Ser
# Procedure, shortened: as §5
# [32] = test system: Orysa4G33390; assay: Effect of 100 μM Phe over ADT activity, recombinant type-II ADT; assay type: biochemical, O. sativa; conditions: 100 µM of Phe, 100 µM of substrate (Agn)
# Procedure, shortened: as §1
# [33] = target: PpADT-Gmut^1; assay: Inhibition of ADT activity by Phe, chimeric enzyme; assay type: biochemical, Pinus pinaster; conditions: read-out: ADT IC50 (μM of Phe), 0.1 mM of Agn
# Procedure, shortened: as §3
# [34] = read-out: PDT IC50 (μM of Phe), 1 mM of Ppa
# Sequence of AtADT4 (O22241 35-424): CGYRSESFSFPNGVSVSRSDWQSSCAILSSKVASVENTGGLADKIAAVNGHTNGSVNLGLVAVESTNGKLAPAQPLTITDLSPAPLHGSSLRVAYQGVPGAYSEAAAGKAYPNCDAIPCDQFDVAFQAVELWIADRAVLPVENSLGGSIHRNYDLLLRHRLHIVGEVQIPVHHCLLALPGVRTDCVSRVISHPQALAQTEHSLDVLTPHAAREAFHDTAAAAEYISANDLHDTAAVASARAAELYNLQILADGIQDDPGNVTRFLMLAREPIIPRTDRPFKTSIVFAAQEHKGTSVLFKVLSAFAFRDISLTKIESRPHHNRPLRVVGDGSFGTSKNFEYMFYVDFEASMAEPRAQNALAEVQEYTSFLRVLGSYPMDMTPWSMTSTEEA
# Sequence of AtADT1 (Q9SA96 49-392): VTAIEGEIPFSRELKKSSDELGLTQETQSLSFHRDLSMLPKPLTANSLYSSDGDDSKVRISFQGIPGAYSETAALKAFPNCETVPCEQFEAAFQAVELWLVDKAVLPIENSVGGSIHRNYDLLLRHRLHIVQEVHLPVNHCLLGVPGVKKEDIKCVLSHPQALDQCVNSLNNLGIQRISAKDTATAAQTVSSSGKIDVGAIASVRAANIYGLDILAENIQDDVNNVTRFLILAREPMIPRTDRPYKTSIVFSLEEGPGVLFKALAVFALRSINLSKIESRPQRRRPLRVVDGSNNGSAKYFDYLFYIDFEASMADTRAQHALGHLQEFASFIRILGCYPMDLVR
compound,measurement,setting,value
"N[C@@H](Cc1ccccc1)C(=O)O [Phe, phenylalanine]",decrease in ADT activity,[1],> 90%
same,Proposed type of inhibition,[2],Cooperative
same,IC50,[2]; [34],320 µM
same,IC50,[3],~35 µM
same,IC50,[4],~52.8 µM and 52.8 µM
same,IC50,[5],> 100 µM
same,effect on ADT activity,[6],not substantially affected
same,IC50,[7],17.5 ± 3.7 µM
same,Ki,[8],1.1 mM
same,decrease in ADT activity,[9],> 90%
same,effect on ADT activity,[10],not substantially affected
same,Phe-mediated inhibition of ADT activity compared to the wild-type,[11],more resistant to inhibition than the wild-type
same,effect on ADT activity,[12],not substantially affected
same,IC50,[13],135.4 ± 0.7 µM
same,IC50,[14],333 ± 8 µM
same,IC50,[15],333.5 ± 3.1 µM
same,IC50,[16],14.6 ± 2.3 µM
same,IC50,[17],234 ± 4.9 µM
same,Proposed type of inhibition,[18],Uncompetitive
same,IC50,[18]; [34],47.7 ± 3 µM
same,Ki,[18]; read-out: PDT K i (μM of Phe),28.1 ± 1 µM
same,decrease in ADT activity,[19],> 90%
same,IC50,[20],23.6 ± 1.4 µM
same,Proposed type of inhibition,[21],Uncompetitive
same,IC50,[21]; [34],~36.1 µM and 36.1 µM
same,Ki,[21]; read-out: PDT K i (μM of Phe),170 ± 16.3 µM
same,ADT activity at 100 µM of Phe,[22]; 100 µM of Phe,mostly inactive
same,IC50,"[22]; read-out: ADT IC50 (μM of Phe), ADT activity, 0.1 mM of Agn",27.6 ± 1.5 µM
same,Proposed type of inhibition,[23],allosteric; also recorded: Cooperative
same,IC50,[23]; [34],390 ± 15.4 µM
same,decrease in ADT activity,[24],> 90%
same,Ki,[25],550 µM
same,IC50,[26],82 µM
same,IC50,[27],17.2 ± 0.2 µM
same,IC50,[28],445 µM
same,IC50,[29],50 µM
same,IC50,[30],184 ± 24.7 µM
same,IC50,[31],26 ± 4.8 µM
same,effect on ADT activity,[32],not substantially affected
same,IC50,[33],> 100 µM
